Measured values from ChEMBL document CHEMBL2157987, “Benzimidazole bearing oxadiazole and triazolo-thiadiazoles nucleus: design and synthesis as anticancer agents” (2012).

How the values were obtained:
Type in all cases: functional
[1] = tested on: HCT-15; test: Cytotoxicity against human HCT15 cells after 48 hrs by SRB assay; conditions: HCT-15, 48 h
In short: (§1)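 Five-dose NCI-60 panel screen: cells grown in RPMI 1640 with 5% FBS and 2 mM L-glutamine, preincubated 24 h at 37 °C, 5% CO2. Five 10-fold dilutions, 0.01–100 µM, applied for 48 h. Fixed with cold TCA (10% final), stained with 0.4% SRB, absorbance read at 515 nm. GI50, TGI and LC50 were taken from log concentration versus % growth curves using time-zero plates.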

[2] = tested on: LOX IMVI; test: Cytotoxicity against human LOXIMVI cells after 48 hrs by SRB assay; in short: as §1
[3] = tested on: SF-539; test: Cytotoxicity against human SF539 cells after 48 hrs by SRB assay; conditions: SF-539, 48 h; in short: as §1
[4] = tested on: MDA-MB-435; test: Cytotoxicity against human MDA-MB-435 cells assessed as cell growth at 10 uM after 48 hrs by SRB assay; conditions: MDA-MB-435, 48 h, read-out: Activity
In short: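 NCI single-dose screen at 10 µM. Cells were incubated 48 h and the end point was read by sulforhodamine B protein staining. Results are given as percent growth of treated cells relative to untreated controls. Growth of 32% or less was counted as active.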

[5] = tested on: MCF7; test: Cytotoxicity against human MCF7 cells after 48 hrs by SRB assay; conditions: MCF7, 48 h; in short: as §1
[6] = tested on: HOP-92; test: Cytotoxicity against human HOP92 cells after 48 hrs by SRB assay; conditions: HOP-92, 48 h; in short: as §1
[7] = tested on: SF-268; test: Cytotoxicity against human SF268 cells after 48 hrs by SRB assay; conditions: SF-268, 48 h; in short: as §1
[8] = tested on: SW-620; test: Cytotoxicity against human SW620 cells after 48 hrs by SRB assay; conditions: SW-620, 48 h
In short: (§2)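 Cells were grown in RPMI 1640 with 5% FBS and 2 mM L-glutamine, then held 24 h at 37 °C and 5% CO2 before dosing. TCA-fixed time-zero plates were kept. Compound was dissolved in DMSO and given at five 10-fold dilutions for 48 h. Cells were fixed with cold TCA (10% final), stained with 0.4% SRB and read at 515 nm. GI50, TGI and LC50 came from Ti/Tz/control growth formulas.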

[9] = tested on: SF-295; test: Cytotoxicity against human SF295 cells after 48 hrs by SRB assay; conditions: SF-295, 48 h; in short: as §1
[10] = tested on: NCI-H226; test: Cytotoxicity against human NCI-H226 cells after 48 hrs by SRB assay; conditions: NCI-H226, 48 h; in short: as §1
[11] = tested on: KM12; test: Cytotoxicity against human KM12 cells after 48 hrs by SRB assay; conditions: KM12, 48 h; in short: as §1
[12] = tested on: MDA-MB-435; test: Cytotoxicity against human MDA-MB-435 cells after 48 hrs by SRB assay; conditions: MDA-MB-435, 48 h; in short: as §1
[13] = tested on: OVCAR-3; test: Cytotoxicity against human OVCAR3 cells after 48 hrs by SRB assay; conditions: OVCAR-3, 48 h; in short: as §1
[14] = tested on: HOP-62; test: Cytotoxicity against human HOP62 cells after 48 hrs by SRB assay; conditions: HOP-62, 48 h; in short: as §1
[15] = tested on: MOLT-4; test: Cytotoxicity against human MOLT4 cells after 48 hrs by SRB assay; conditions: MOLT-4, 48 h; in short: as §1
[16] = tested on: NCI-H322M; test: Cytotoxicity against human NCI-H322M cells after 48 hrs by SRB assay; in short: as §1
[17] = tested on: U-251; test: Cytotoxicity against human U251 cells after 48 hrs by SRB assay; conditions: U-251, 48 h; in short: as §2
[18] = tested on: CAKI-1; test: Cytotoxicity against human Caki1 cells after 48 hrs by SRB assay; conditions: CAKI-1, 48 h; in short: as §1
[19] = tested on: SNB-75; test: Cytotoxicity against human SNB75 cells after 48 hrs by SRB assay; conditions: SNB-75, 48 h; in short: as §2
[20] = tested on: HL-60(TB); test: Cytotoxicity against human HL-60(TB) cells after 48 hrs by SRB assay; conditions: HL-60, 48 h
In short: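 Human tumour line grown in RPMI 1640 with 5% FBS and 2 mM L-glutamine. Cells were plated and held 24 h at 37 °C/5% CO2 before dosing, and time-zero plates were TCA-fixed. Five 10-fold concentrations (0.01–100 µM) were added from DMSO stock and incubated 48 h. Cells were TCA-fixed, stained with 0.4% SRB and read at 515 nm. Values were calculated from growth curves relative to time-zero and control.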

[21] = read-out: LC50 (the source's name)
[22] = read-out: pLC50 (the source's name) (converted)

Nc1cc(Br)c(-c2nnc(CCC(=O)c3nc4ccccc4[nH]3)o2)c(Br)c1
GI50 [1]: > 100 µM | CC50 [1, 21]: > 100 µM | TGI ([1]; read-out: TGI): > 100 µM | CC50 [1, 22]: > 100 µM | TGI ([1]; read-out: pTGI): > 100 µM | GI50 [2]: 3.24 µM | CC50 [2, 21]: > 100 µM | TGI ([2]; read-out: TGI): 46.4 µM | CC50 [2, 22]: > 100 µM | TGI ([2]; read-out: pTGI (converted)): 46.8 µM | GI50 [3]: 17.4 µM | CC50 [3, 21]: > 100 µM | TGI ([3]; read-out: TGI): 60.8 µM | CC50 [3, 22]: > 100 µM | TGI ([3]; read-out: pTGI (converted)): 60.3 µM | growth at 10 µM [4]: 5.71% | GI50 [5]: 3.09 µM | CC50 [5, 21]: > 100 µM | TGI ([5]; read-out: TGI): > 100 µM | CC50 [5, 22]: > 100 µM | TGI ([5]; read-out: pTGI): > 100 µM | GI50 [6]: 0.501 µM | CC50 [6, 21]: > 100 µM | TGI ([6]; read-out: TGI): 19.9 µM | CC50 [6, 22]: > 100 µM | TGI ([6]; read-out: pTGI (converted)): 20 µM | GI50 [7]: 5.13 µM | CC50 [7, 21]: > 100 µM | TGI ([7]; read-out: TGI): 81.6 µM | CC50 [7, 22]: > 100 µM | TGI ([7]; read-out: pTGI (converted)): 81.3 µM | GI50 [8]: 3.31 µM | CC50 [8, 21]: > 100 µM | TGI ([8]; read-out: TGI): > 100 µM | CC50 [8, 22]: > 100 µM | TGI ([8]; read-out: pTGI): > 100 µM | GI50 [9]: 9.77 µM | CC50 [9, 21]: > 100 µM | TGI ([9]; read-out: TGI): 35.6 µM | CC50 [9, 22]: > 100 µM | TGI ([9]; read-out: pTGI (converted)): 35.5 µM | GI50 [10]: 22.4 µM | CC50 [10, 21]: > 100 µM | TGI ([10]; read-out: TGI): > 100 µM | CC50 [10, 22]: > 100 µM | TGI ([10]; read-out: pTGI): > 100 µM | GI50 [11]: 3.72 µM | CC50 [11, 21]: > 100 µM | TGI ([11]; read-out: TGI): 18 µM | CC50 [11, 22]: > 100 µM | TGI ([11]; read-out: pTGI (converted)): 18.2 µM | GI50 [12]: 1.55 µM | CC50 [12, 21]: 8.83 µM | TGI ([12]; read-out: TGI): 3.71 µM | CC50 [12, 22]: 8.91 µM | TGI ([12]; read-out: pTGI (converted)): 3.72 µM | GI50 [13]: 2.63 µM | LC50 ([13]; read-out: LC50): > 100 µM | TGI ([13]; read-out: TGI): 6.98 µM | LC50 ([13]; read-out: pLC50 (converted)): > 100 µM | TGI ([13]; read-out: pTGI (converted)): 6.92 µM | GI50 [14]: 23.4 µM | CC50 [14, 21]: > 100 µM | TGI ([14]; read-out: TGI): > 100 µM | CC50 [14, 22]: > 100 µM | TGI ([14]; read-out: pTGI): > 100 µM | GI50 [15]: 4.9 µM | CC50 [15, 21]: > 100 µM | TGI ([15]; read-out: TGI): > 100 µM | CC50 [15, 22]: > 100 µM | TGI ([15]; read-out: pTGI): > 100 µM | GI50 [16]: 8.13 µM | CC50 [16, 21]: > 100 µM | TGI ([16]; read-out: TGI): > 100 µM | CC50 [16, 22]: > 100 µM | TGI ([16]; read-out: pTGI): > 100 µM | GI50 [17]: 3.47 µM | CC50 [17, 21]: > 100 µM | TGI ([17]; read-out: TGI): > 100 µM | CC50 [17, 22]: > 100 µM | TGI ([17]; read-out: pTGI): > 100 µM | GI50 [18]: 20 µM | LC50 ([18]; read-out: LC50): > 100 µM | TGI ([18]; read-out: TGI): > 100 µM | LC50 ([18]; read-out: pLC50 (converted)): > 100 µM | TGI ([18]; read-out: pTGI): > 100 µM | GI50 [19]: 2.95 µM | CC50 [19, 21]: > 100 µM | TGI ([19]; read-out: TGI): 20.5 µM | CC50 [19, 22]: > 100 µM | TGI ([19]; read-out: pTGI (converted)): 20.4 µM | GI50 [20]: 3.47 µM | CC50 [20, 21]: > 100 µM | TGI ([20]; read-out: TGI): > 100 µM | CC50 [20, 22]: > 100 µM | TGI ([20]; read-out: pTGI): > 100 µM
